Data as given in ChEMBL document CHEMBL1156353, “Synthetic secofriedelane and friedelane derivatives as inhibitors of human lymphocyte proliferation and growth of human cancer cell lines in vitro” (J Nat Prod, 2001).
Activity calls are given as the source filed them. No cut-off for these calls is given here.

Key:
UACC-62 = assay: Cytotoxicity against human UACC62 cells by SRB assay; format: functional
Procedure, shortened: (§1)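 Lines from NCI, kept adherent in RPMI-1640 with 5% heat-inactivated FBS, 2 mM glutamine, 50 µg/mL gentamicin, 37 °C, 5% CO2; plated at densities ensuring exponential growth. Growth measured by NCI screening protocol with sulforhodamine B staining; GI50 per NCI method, means ± SEM from 3-6 independent experiments in duplicate. Compounds from DMSO stocks.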

[1] = (§2) Inhibition of PHA-induced human T cell proliferation after 24 hrs by MTT assay; format: functional, cell-based
Procedure, shortened: (§3)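 Human peripheral blood mononuclear cells (Histopaque-1077 isolation) stimulated with PHA 10 µg/mL as T-mitogen, in RPMI-1640 with 10% heat-inactivated FBS, 2 mM glutamine; compounds from DMSO stocks; colorimetric MTT read-out; cyclosporin A positive control. IC50 as means ± SEM from 3-6 independent experiments in duplicate.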

T-cell [2] = assay: as §2; format: functional, cell-based; procedure, shortened: as §3
NCI-H460 = assay: Cytotoxicity against human NCI-H460 cells by SRB assay; format: functional; procedure, shortened: as §1
MCF7 = assay: Cytotoxicity against human MCF7 cells by SRB assay; format: functional; procedure, shortened: as §1
[3] = Cytotoxicity against human T cells assessed as cell viability at IC50 after 24 hrs by MTT assay; format: cell-based; settings: read-out: Activity
Procedure, shortened: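 Peripheral blood mononuclear cells from healthy volunteers (Histopaque-1077), (2-3) × 10⁶ cells/mL in RPMI-1640 with 10% heat-inactivated FBS, 2 mM glutamine, gentamicin, exposed 24 h to compound; MTT (1 mg/mL) 4 h, formazan dissolved in SDS/DMF pH 4.7 overnight at 37 °C, OD 550 nm. Viability as % of unexposed cells; below 70% counted as toxic.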

TK-10 = assay: Cytotoxicity against human TK10 cells by SRB assay; format: functional; procedure, shortened: as §1
SF-268 = assay: Cytotoxicity against human SF268 cells by SRB assay; format: functional; procedure, shortened: as §1
T-cell [4] = assay: Inhibition of PHA-induced human T cell proliferation at 100 uM after 24 hrs by MTT assay; format: functional, cell-based

Row | SMILES | GI50 (UACC-62) | IC50 [1] | Activity (T-cell [2]) | GI50 (NCI-H460) | GI50 (MCF7) | viability at 24 h [3] | GI50 (TK-10) | GI50 (SF-268) | Activity (T-cell [4])
1 | C[C@@H](C(=O)O)[C@@]1(C)CC[C@H]2[C@@](C)(CC[C@@]3(C)[C@@H]4CC(C)(C)CC[C@]4(C)CC[C@]23C)[C@@H]1CC=O | 9.9 µM | 10.7 µM | Dose-dependent effect | 5.4 µM | 7 µM | 89% | 10.1 µM | 17.2 µM | –
2 | C[C@H]1[C@@H](O)[C@H](O)C[C@@H]2[C@]1(C)CC[C@H]1[C@@]2(C)CC[C@@]2(C)[C@@H]3CC(C)(C)CC[C@]3(C)CC[C@]12C [PACHYSANDIOL A] | 83.3 µM | 79.1 µM | Dose-dependent effect | 79.4 µM | 66.4 µM | 113% | 95.7 µM | 15.5 µM | –
3 | COc1cccc2c1C(=O)c1c(O)c3c(c(O)c1C2=O)C[C@@](O)(C(=O)CO)C[C@@H]3O[C@H]1C[C@H](N)[C@H](O)[C@H](C)O1 [DOXORUBICIN] | 0.094 µM | – | – | 0.0081 µM | 0.055 µM | – | 0.57 µM | 0.093 µM | –
4 | C[C@H]1[C@@H](O)CC[C@@H]2[C@]1(C)CC[C@H]1[C@@]2(C)CC[C@@]2(C)[C@@H]3CC(C)(C)CC[C@]3(C)CC[C@]12C [EPIFRIEDELINOL] | > 100 µM | – | – | > 100 µM | > 100 µM | – | > 100 µM | > 100 µM | inactive
5 | C[C@H]1[C@H](O)C(=O)C[C@@H]2[C@]1(C)CC[C@H]1[C@@]2(C)CC[C@@]2(C)[C@@H]3CC(C)(C)CC[C@]3(C)CC[C@]12C | > 100 µM | – | – | > 100 µM | > 100 µM | – | > 100 µM | > 100 µM | inactive
6 | COC(=O)[C@H](C)[C@@]1(C)CC[C@H]2[C@@](C)(CC[C@@]3(C)[C@@H]4CC(C)(C)CC[C@]4(C)CC[C@]23C)[C@@H]1CC=O | > 100 µM | – | – | > 100 µM | > 100 µM | – | > 100 µM | > 100 µM | inactive
7 | CC1=C(O)C(=O)C[C@H]2[C@]3(C)CC[C@@]4(C)[C@@H]5CC(C)(C)CC[C@]5(C)CC[C@]4(C)[C@H]3CC[C@]12C | > 100 µM | – | – | > 100 µM | > 100 µM | – | > 100 µM | > 100 µM | inactive
8 | C[C@H]1C(=O)[C@H](O)C[C@@H]2[C@]1(C)CC[C@H]1[C@@]2(C)CC[C@@]2(C)[C@@H]3CC(C)(C)CC[C@]3(C)CC[C@]12C | 86 µM | 82.3 µM | Dose-dependent effect | 67.8 µM | 59.5 µM | 92.7% | 90.5 µM | 95.8 µM | –
9 | C[C@H]1C(=O)C=C[C@@H]2[C@]1(C)CC[C@H]1[C@@]2(C)CC[C@@]2(C)[C@@H]3CC(C)(C)CC[C@]3(C)CC[C@]12C | > 100 µM | – | – | > 100 µM | > 100 µM | – | > 100 µM | > 100 µM | inactive
10 | C[C@H]1C(=O)CC[C@@H]2[C@]1(C)CC[C@H]1[C@@]2(C)CC[C@@]2(C)[C@@H]3CC(C)(C)CC[C@]3(C)CC[C@]12C [FRIEDELINE] | > 100 µM | – | – | > 100 µM | > 100 µM | – | > 100 µM | > 100 µM | inactive
11 | C[C@H]1[C@H](O)CC[C@@H]2[C@]1(C)CC[C@H]1[C@@]2(C)CC[C@@]2(C)[C@@H]3CC(C)(C)CC[C@]3(C)CC[C@]12C | > 100 µM | – | – | > 100 µM | > 100 µM | – | > 100 µM | > 100 µM | inactive
12 | CC(=O)O[C@@H]1CC[C@@H]2[C@](C)(CC[C@H]3[C@@]2(C)CC[C@@]2(C)[C@@H]4CC(C)(C)CC[C@]4(C)CC[C@]32C)[C@H]1C | – | – | – | – | – | – | – | – | inactive
